Ten molecules from ChEMBL document CHEMBL1142576, “New bioactive clerodane diterpenoids from the bark of Casearia grewiifolia” (J Nat Prod, 2005) can be followed below.

Converted amounts (≈) assume the structure as drawn.

Assay [1] deals with Mycobacterium tuberculosis. Briefly: Antimycobacterial activity against Mycobacterium tuberculosis H37Ra by Alamar blue assay. Format: functional. In outline: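 Microplate Alamar Blue Assay (MABA) against strain H37Ra, with isoniazid and kanamycin sulfate as positive-control drugs.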
In a further assay the test system is NCI-H187. Briefly: Cytotoxicity against human NCI-H187 cells. Type of assay: functional, cell-based. In outline:
(§1)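 Human cancer cell lines: epidermoid carcinoma KB, breast cancer BC1 and small cell lung cancer NCI-H187. Colorimetric cytotoxicity method of Skehan and co-workers, with ellipticine as reference.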

Assay [2] in a line: Cytotoxicity against human BC1 cells. Format: functional, cell-based. Put shortly:
as §1

The next assay relates to Plasmodium falciparum. Briefly: Antimalarial activity against Plasmodium falciparum K1 by [3H]hypoxanthine uptake. Format: functional, organism-based. In outline: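 P. falciparum K1 (multidrug-resistant strain) kept in culture after Trager and Jensen; in vitro microculture radioisotope assay per Desjardins. Parasite growth read as [3H]-hypoxanthine uptake; IC50 = concentration giving 50% reduction in growth. Artemisinin as positive control.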

The subject of the next assay is KB. The assay can be described thus: Cytotoxicity against human KB cells. Format: functional, cell-based. Put shortly:
as §1

The MIC is the lowest concentration found to suppress growth. Higher therefore signals weaker potency. Broadly, the IC50 is the midpoint of a concentration-inhibition curve. Low readings indicate greater potency, high ones weaker potency. `C=CC(=C)CC[C@]1(C)[C@H]2C[C@H](OC(=O)CC(C)C)C=C3[C@H](OC(C)=O)O[C@H](OC(C)=O)[C@@]32[C@H](OC)C[C@@H]1C` (relative stereo) [CASEARGREWIIN A] displayed an MIC in assay [1] of 12.5 µg/mL (≈ 23.5 µM). The IC50 came out at 0.9 µg/mL (≈ 1.69 µM) with NCI-H187, 4.6 µg/mL (≈ 8.64 µM) in assay [2], 2.9 µg/mL (≈ 5.44 µM) in the assay on Plasmodium falciparum and 8.7 µg/mL (≈ 16.3 µM) in the assay on KB.

In the case of `NC[C@H]1O[C@H](O[C@H]2[C@H](O)[C@@H](O[C@H]3O[C@H](CO)[C@@H](O)[C@H](N)[C@H]3O)[C@H](N)C[C@@H]2N)[C@H](O)[C@@H](O)[C@@H]1O.O=S(=O)(O)O` [KANAMYCIN SULFATE], the MIC in assay [1] worked out at 2.5 µg/mL.

In turn, `NNC(=O)c1ccncc1` [ISONIAZID] displayed a minimal inhibitory concentration (MIC) in assay [1] of 0.05 µg/mL (≈ 0.365 µM).

In assay [1], `C=CC(=C)CC[C@]1(C)[C@H]2C[C@H](OC(=O)C(C)CC)C=C3[C@H](OC(C)=O)O[C@H](OC(C)=O)[C@@]32[C@H](OC)C[C@@H]1C` (relative stereo) returned an MIC of 12.5 µg/mL (≈ 23.5 µM). For the same molecule, the IC50 in the assay on NCI-H187 is 0.8 µg/mL (≈ 1.5 µM); in assay [2], 4 µg/mL (≈ 7.51 µM); in the assay with Plasmodium falciparum it was 3.2 µg/mL (≈ 6.01 µM); in the assay on KB, 7.6 µg/mL (≈ 14.3 µM).

`C=C/C(C)=C\C[C@]1(C)[C@H](C)[C@@H](OC(C)=O)[C@H](O)[C@@]23C(=C[C@H](OC(=O)CC(C)C)C[C@@H]12)[C@@H](OC(C)=O)O[C@H]3OC(C)=O` (relative stereo) [CASEARGREWIIN C] returned an MIC in assay [1] of 25 µg/mL (≈ 43.4 µM). The IC50 with NCI-H187 is 0.3 µg/mL (≈ 0.52 µM); in assay [2], 2 µg/mL (≈ 3.47 µM); with Plasmodium falciparum it was 3 µg/mL (≈ 5.2 µM); with KB it was 1.9 µg/mL (≈ 3.29 µM).

As for `C[C@@H]1CC[C@H]2[C@@H](C)C(=O)O[C@@H]3O[C@@]4(C)CC[C@@H]1[C@]32OO4` [ARTEMISININ], inhibition in the assay with Plasmodium falciparum was half-maximal at 0.001 µg/mL (≈ 0.00354 µM) (IC50).

Turning to `C=C/C(C)=C\C[C@]1(C)[C@H](C)[C@@H](OC(=O)/C=C/c2ccc(O)cc2)[C@H](O)[C@@]23C(=C[C@H](OC(=O)CCC)C[C@@H]12)[C@@H](OC(C)=O)O[C@H]3OC(C)=O` (relative stereo) [CASEARGREWIIN B], in assay [1], inhibition of growth (MIC) required 12.5 µg/mL (≈ 18.7 µM). The IC50 amounted to 1.5 µg/mL (≈ 2.25 µM) in the assay with NCI-H187, 1.9 µg/mL (≈ 2.85 µM) in assay [2], 2.4 µg/mL (≈ 3.6 µM) in the assay on Plasmodium falciparum and 2.3 µg/mL (≈ 3.45 µM) in the assay on KB.

`Cc1c2ccncc2c(C)c2c1[nH]c1ccccc12` [ELLIPTECINE] displayed an IC50 in assay [2] of 0.26 µg/mL (≈ 1.06 µM).

In assay [1], `C=CC(=C)CC[C@]1(C)[C@H]2C[C@H](OC(=O)C(C)CC)C=C3[C@H](OC(C)=O)O[C@H](OC(C)=O)[C@@]32[C@H](O)C[C@@H]1C` (relative stereo) gave an MIC of 12.5 µg/mL (≈ 24.1 µM). Moreover, the IC50 in the assay with NCI-H187 was determined as 5.3 µg/mL (≈ 10.2 µM); in assay [2], 2.5 µg/mL (≈ 4.82 µM); with Plasmodium falciparum, 3.1 µg/mL (≈ 5.98 µM); with KB, 2.8 µg/mL (≈ 5.4 µM).

As to `C=C/C(C)=C\C[C@]1(C)[C@H](C)CC[C@@]23C(=C[C@H](O)C[C@@H]12)[C@@H](OC(C)=O)O[C@H]3OC(C)=O` [CASEARGREWIIN D], in assay [1], the MIC came out at 12.5 µg/mL (≈ 29.9 µM). The IC50 with NCI-H187 was 1.5 µg/mL (≈ 3.58 µM); in assay [2], 0.1 µg/mL (≈ 0.239 µM); in the assay with Plasmodium falciparum, 3.3 µg/mL (≈ 7.88 µM); with KB it was 1.3 µg/mL (≈ 3.11 µM).
